ChEMBL document CHEMBL1938274, “Discovery of potent and specific CXCR3 antagonists” (Bioorg Med Chem Lett, 2012)

What was measured:
PBL [1] = assay: Toxicity in human PBL assessed as chromosomal aberrations at 7.81 to 1000 ug/mL; format: cell-based
Summary of the method: (§1)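 Cultured human peripheral blood lymphocytes exposed at 7.81–1000 μg/mL, with and without S9 metabolic activation; chromosomal aberrations scored.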

[2] = molecular target: T1, C-X-C chemokine receptor type 3 (Homo sapiens, UniProt P49682); assay: Displacement of [125I]-IP-10 from CXCR3 in presence of 100% human serum
T1 sequence (P49682 whole entry): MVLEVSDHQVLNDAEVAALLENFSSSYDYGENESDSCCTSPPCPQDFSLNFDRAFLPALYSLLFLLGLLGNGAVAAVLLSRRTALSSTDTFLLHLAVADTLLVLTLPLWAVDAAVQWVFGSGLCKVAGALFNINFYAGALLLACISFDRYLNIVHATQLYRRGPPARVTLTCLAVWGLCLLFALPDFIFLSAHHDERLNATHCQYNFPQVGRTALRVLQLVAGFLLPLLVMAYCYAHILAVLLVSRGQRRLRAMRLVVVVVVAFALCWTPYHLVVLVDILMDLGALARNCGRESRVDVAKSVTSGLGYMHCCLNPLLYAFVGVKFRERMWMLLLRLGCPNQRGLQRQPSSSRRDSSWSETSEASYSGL

PBL [3] = assay: Toxicity in human PBL assessed as chromosomal aberrations at 7.81 to 1000 ug/mL in the presence of S9; format: cell-based; summary of the method: as §1
[4] = molecular target: T1, C-X-C chemokine receptor type 3; assay: Displacement of [125I]-IP-10 from CXCR3
[5] = Mean residence time in mouse at 1 mg/kg, iv; format: ADME, organism-based; set-up: dose 1 mg/kg, route intravenous; details: in vivo
Summary of the method: (§2)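 Single intravenous dose in 10% N,N-dimethylacetamide, 10% ethanol, 30% propylene glycol, 50% water: 1 mg/kg mouse; 0.5 mg/kg rat, beagle dog, cynomolgus monkey. Plasma clearance also given as percent of hepatic blood flow.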

[6] = Volume of distribution at steady state in Beagle dog at 0.5 mg/kg, iv; format: ADME, organism-based, Canis lupus familiaris; set-up: dose 0.5 mg/kg, route intravenous; details: in vivo, read-out: Vdss; summary of the method: as §2
[7] = Volume of distribution at steady state in mouse at 1 mg/kg, iv; format: ADME, organism-based; set-up: dose 1 mg/kg, route intravenous; details: in vivo, read-out: Vdss; summary of the method: as §2
[8] = Apparent oral bioavailability in Beagle dog at 2 mg/kg; format: ADME, organism-based, Canis lupus familiaris; details: in vivo, read-out: Fapp
[9] = Apparent oral bioavailability in cynomolgus monkey at 2 mg/kg; format: ADME, organism-based, Macaca fascicularis; details: in vivo, read-out: Fapp
[10] = Clearance in rat at 0.5 mg/kg, iv; format: ADME, organism-based; set-up: dose 0.5 mg/kg, route intravenous; details: in vivo; summary of the method: as §2
[11] = Apparent oral bioavailability in rat at 2 mg/kg; format: ADME, organism-based; details: in vivo, read-out: Fapp
[12] = Mean residence time in rat at 0.5 mg/kg, iv; format: ADME, organism-based; set-up: dose 0.5 mg/kg, route intravenous; details: in vivo; summary of the method: as §2
[13] = Volume of distribution at steady state in rat at 0.5 mg/kg, iv; format: ADME, organism-based; set-up: dose 0.5 mg/kg, route intravenous; details: in vivo, read-out: Vdss; summary of the method: as §2
[14] = Clearance in cynomolgus monkey at 0.5 mg/kg, iv; format: ADME, organism-based, Macaca fascicularis; set-up: dose 0.5 mg/kg, route intravenous; details: in vivo; summary of the method: as §2
[15] = Mean residence time in cynomolgus monkey at 0.5 mg/kg, iv; format: ADME, organism-based, Macaca fascicularis; set-up: dose 0.5 mg/kg, route intravenous; details: in vivo; summary of the method: as §2
[16] = Mean residence time in Beagle dog at 0.5 mg/kg, iv; format: ADME, organism-based, Canis lupus familiaris; set-up: dose 0.5 mg/kg, route intravenous; details: in vivo; summary of the method: as §2
[17] = Volume of distribution at steady state in cynomolgus monkey at 0.5 mg/kg, iv; format: ADME, organism-based, Macaca fascicularis; set-up: dose 0.5 mg/kg, route intravenous; details: in vivo, read-out: Vdss; summary of the method: as §2
[18] = Apparent oral bioavailability in mouse at 5 mg/kg; format: ADME, organism-based; details: in vivo, read-out: Fapp
[19] = Clearance in mouse at 1 mg/kg, iv; format: ADME, organism-based; set-up: dose 1 mg/kg, route intravenous; details: in vivo; summary of the method: as §2
[20] = Clearance in Beagle dog at 0.5 mg/kg, iv; format: ADME, organism-based, Canis lupus familiaris; set-up: dose 0.5 mg/kg, route intravenous; details: in vivo; summary of the method: as §2
Cytochrome P450 3A4 = Cytochrome P450 3A4 (Homo sapiens, UniProt P08684); assay: Time dependent inhibition of CYP3A4; format: ADME
Blood [21] = assay: Drug level in C57BL/6 mouse blood at 1 mg/kg, sc after 1 hr; format: ADME, organism-based; set-up: dose 1 mg/kg, route subcutaneous; details: in vivo
Summary of the method: (§3)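 C57BL/6 mice given bleomycin intra-tracheally and dosed subcutaneously by osmotic mini-pump for 6 days; plasma collected to measure drug level, reported 1 h post dose.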

[22] = molecular target: T2, C-X-C chemokine receptor type 3 (Mus musculus, UniProt O88410); assay: Receptor occupancy of CXCR3 in mouse whole blood assessed as inhibition of ITAC binding by fluorescence quenching based FACS analysis
T2 sequence (O88410 whole entry): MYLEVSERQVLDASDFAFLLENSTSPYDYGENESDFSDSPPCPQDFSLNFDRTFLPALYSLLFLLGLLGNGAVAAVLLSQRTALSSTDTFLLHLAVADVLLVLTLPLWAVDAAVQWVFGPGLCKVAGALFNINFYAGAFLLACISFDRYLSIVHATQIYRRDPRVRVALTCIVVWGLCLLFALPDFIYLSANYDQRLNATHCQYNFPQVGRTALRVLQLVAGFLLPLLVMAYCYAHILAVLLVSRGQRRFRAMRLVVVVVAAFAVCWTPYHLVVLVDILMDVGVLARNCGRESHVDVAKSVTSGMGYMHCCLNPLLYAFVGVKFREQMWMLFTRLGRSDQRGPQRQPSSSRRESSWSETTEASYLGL

Blood [23] = assay: Drug level in C57BL/6 mouse blood at 10 mg/kg, sc after 1 hr; format: ADME, organism-based; set-up: dose 10 mg/kg, route subcutaneous; details: in vivo; summary of the method: as §3

Cytochrome P450 3A4, sequence (P08684 whole entry): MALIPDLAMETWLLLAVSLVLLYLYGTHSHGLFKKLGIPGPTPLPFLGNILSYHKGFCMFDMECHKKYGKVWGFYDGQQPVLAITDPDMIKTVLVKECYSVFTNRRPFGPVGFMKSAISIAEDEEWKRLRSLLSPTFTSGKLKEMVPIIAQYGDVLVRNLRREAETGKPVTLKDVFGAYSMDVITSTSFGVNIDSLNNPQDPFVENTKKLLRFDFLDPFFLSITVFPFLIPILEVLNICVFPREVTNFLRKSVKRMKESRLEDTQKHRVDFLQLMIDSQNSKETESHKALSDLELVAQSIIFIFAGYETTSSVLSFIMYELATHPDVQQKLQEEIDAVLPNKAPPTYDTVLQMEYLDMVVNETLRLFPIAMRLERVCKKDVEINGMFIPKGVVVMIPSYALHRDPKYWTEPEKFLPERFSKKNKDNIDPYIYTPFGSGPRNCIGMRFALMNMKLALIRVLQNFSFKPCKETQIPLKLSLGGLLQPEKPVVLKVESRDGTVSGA

For `CCS(=O)(=O)CCN(C(=O)Cc1ccc(F)c(C(F)(F)F)c1)[C@H](C)c1nc2ncccc2c(=O)n1-c1ccc(F)cc1`, the Activity (PBL [1]) was “Non-toxic”, the IC50 [2] was 50 nM and the Activity (PBL [3]) was “Non-toxic”. It also gave an IC50 [4] of 42 nM.
For `C[C@H](c1nc2ncccc2c(=O)n1-c1ccc(F)cc1)N(CC1CCS(=O)(=O)CC1)C(=O)Cc1ccc(F)c(C(F)(F)F)c1`, the MRT [5] was 2.1 h, the Activity (PBL [1]) was “Non-toxic” and the Vd [6] was 1.3 L/kg. For the same compound, the Vd [7] was 0.73 L/kg, the bioavailability [8] was > 100% and the bioavailability [9] was 51%. The clearance [10] was 35 mL/min/kg, the bioavailability [11] was > 100% and the MRT [12] was 2.4 h. For the same compound, the Vd [13] was 5 L/kg, the IC50 [2] was 17 nM and the clearance [14] was 5.67 mL/min/kg. For the same compound, the Activity (PBL [3]) was “Non-toxic”, the MRT [15] was 6.4 h and the MRT [16] was 1.5 h. For the same compound, the IC50 [4] was 7 nM, the Vd [17] was 2.2 L/kg and the bioavailability [18] was 59%. It also gave a clearance [19] of 5.67 mL/min/kg and a clearance [20] of 14.8 mL/min/kg.
With `C[C@H](c1nc2ncccc2c(=O)n1-c1ccc(F)cc1)N(CC1CCS(=O)(=O)CC1)C(=O)Cc1ccc(C(F)(F)F)c(F)c1` the Activity (PBL [1]) was “Non-toxic”, the IC50 [2] was 22 nM and the Activity (PBL [3]) was “Non-toxic”. The IC50 [4] was 7 nM.
In the case of `CCOc1ccc(-c2c([C@@H](C)N(CCS(=O)(=O)CC)C(=O)Cc3ccc(F)c(C(F)(F)F)c3)nc3ccccn3c2=O)cc1`, the TDI (Cytochrome P450 3A4) is reported as “Not Active”.
For `CCS(=O)(=O)CCN(C(=O)Cc1ccc(F)c(C(F)(F)F)c1)[C@H](C)c1nc2ccccn2c(=O)c1-c1ccc(O)cc1`, the TDI (Cytochrome P450 3A4) was “Active”.
With `CCOc1ccc(-c2c([C@@H](C)N(CCS(=O)(=O)CC)C(=O)Cc3ccc(F)c(C(F)(F)F)c3)nc3ncccn23)cc1` the TDI (Cytochrome P450 3A4) was “Not Active”.
For `CCS(=O)(=O)CCN(C(=O)Cc1ccc(F)c(C(F)(F)F)c1)[C@H](C)c1nc2ncccn2c1-c1ccc(O)cc1`, the TDI (Cytochrome P450 3A4) was “Active”.
`C[C@H](c1nc2ncccc2c(=O)n1-c1ccc(O)cc1)N(Cc1cccnc1)C(=O)Cc1ccc(OC(F)(F)F)cc1` gave an IC50 [2] of 4.1 nM and an IC50 [4] of 816 nM.
For `CCS(=O)(=O)CCN(C(=O)Cc1ccc(F)c(C(F)(F)F)c1)[C@H](C)c1nc2ncccc2c(=O)n1-c1ccc(C#N)cc1`, the MRT [5] was 0.7 h, the Activity (PBL [1]) was “Toxic” and the bioavailability [8] was 69%. The bioavailability [9] was 13%, the clearance [14] was 12.3 mL/min/kg and the Activity (PBL [3]) was “Toxic”. The MRT [15] was 1.7 h, the MRT [16] was 1.2 h and the bioavailability [18] was 17%. It also gave a clearance [19] of 5.83 mL/min/kg and a clearance [20] of 16.7 mL/min/kg.
For `CCOc1ccc(-n2c([C@@H](C)N(Cc3cccnc3)C(=O)Cc3ccc(OC(F)(F)F)cc3)nc3ncccc3c2=O)cc1`, the Drug uptake (Blood [21]) was 0.16 µM, the IC50 [22] was 1900 nM and the Drug uptake (Blood [23]) was 2.3 mg/kg.
For `CCS(=O)(=O)CCN(C(=O)Cc1ccc(F)c(C(F)(F)F)c1)[C@H](C)c1nc2ccccn2c(=O)c1-c1ccc(C#N)cc1`, the Activity (PBL [1]) was “Toxic” and the Activity (PBL [3]) was “Toxic”.
In the case of `CCS(=O)(=O)CCN(C(=O)Cc1ccc(C(F)(F)F)c(F)c1)[C@H](C)c1nc2ncccc2c(=O)n1-c1ccc(C#N)cc1`, the Activity (PBL [1]) is reported as “Toxic” and the Activity (PBL [3]) is reported as “Toxic”.
